SMILES strings stand for the structures. Values after ≈ are worked out from the molar mass of the structure shown.

The source of these data is ChEMBL document CHEMBL1142565, “Prenylbicyclogermacrane diterpenoids from the formosan soft coral Nephthea pacifica” (2005).

For one assay, the system named is HT-29. Put plainly: Cytotoxicity against human HT-29 cells 0.5 to 50 ug/ml. It is filed as functional, cell-based. In a few lines: (§1)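 Cells tested at three concentrations (50, 5 and 0.5 μg/mL). HT-29 (human colon adenocarcinoma) obtained from ATCC. P-388 (mouse lymphocytic leukemia) line supplied by an outside laboratory. Assay otherwise run per a previously described procedure.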

Assay [1] concerns P388. The assay is described as follows: Cytotoxicity against mouse P388 cells at 0.5 to 50 ug/ml. It is filed as functional, cell-based. In a few lines:
as §1

Assay [2] has as its system P388. The assay is described as follows: Cytotoxicity against mouse P388 cells. It is filed as functional. The following applies: read-out: ED50 (the source's name). The method in brief: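 P-388 mouse lymphocytic leukemia cells, supplied by an academic laboratory. Test compounds were run at three concentrations (50, 5 and 0.5 μg/mL), following a previously described cytotoxicity procedure.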

Take `C=C(C)C(CC[C@@]1(C)CC[C@]2(C)O[C@H]2CC[C@](C)(O)[C@H]2C[C@@H]21)OO` (stereo not given in full): the Activity result in the assay on HT-29 and in the assay on P388 [1] was “Not toxic” in each case.

For `C=C1CC/C=C(\C)CC[C@](C)(CCC=C(C)C)[C@H]2C[C@H]12`, the Activity entry in the assay with HT-29 and in the assay with P388 [1] was “Not toxic” each time.

Take `C=C(C)C(CC[C@@]1(C)CC/C(C)=C/[C@H](OC(C)=O)C[C@](C)(O)[C@H]2C[C@@H]21)OO` (stereo not given in full) [PACIFICIN H]: in the assay on P388 [2], the EC50 amounted to 2.01 µg/mL (≈ 5.28 µM). Besides, the Activity result with HT-29 is “Not toxic”.

`C=C(C)C(O)CC[C@@]1(C)CC[C@]2(C)O[C@H]2CC[C@](C)(O)[C@H]2C[C@@H]21` (stereo not given in full): the Activity entry in the assay with HT-29 and in the assay with P388 [1] was “Not toxic” in each case.

For the compound `CC(C)(O)/C=C/C[C@@]1(C)CC[C@]2(C)O[C@H]2CC[C@](C)(O)[C@H]2C[C@@H]21`, the Activity entry in the assay on HT-29 and in the assay with P388 [1] was “Not toxic” throughout.

Turning to `CC(C)=CCC[C@@]1(C)CC[C@]2(C)O[C@H]2CC[C@](C)(O)[C@H]2C[C@@H]21`, the Activity entry in the assay on HT-29 and with P388 [1] was “Not toxic” in each case.

As to `CC(C)(/C=C/C[C@@]1(C)CC[C@]2(C)O[C@H]2CC[C@](C)(O)[C@H]2C[C@@H]21)OO` [PACIFICIN C], the EC50 in the assay with P388 [2] was determined as 1.44 µg/mL (≈ 4.25 µM). Moreover, in the assay on HT-29, the Activity result is “Not toxic”.

For `CC(=O)O[C@H]1/C=C(\C)CC[C@](C)(C/C=C/C(C)(C)OO)[C@H]2C[C@@H]2[C@@](C)(O)C1`, the Activity entry in the assay on HT-29 and in the assay with P388 [1] was “Not toxic” in each case.

With `C=C1CC/C=C(\C)CC[C@](C)(C/C=C/C(C)(C)O)[C@H]2C[C@H]12`, the Activity entry in the assay with HT-29 and in the assay with P388 [1] was “Not toxic” throughout.

On to `C/C1=C\CC[C@](C)(O)[C@H]2C[C@@H]2[C@@](C)(C/C=C/C(C)(C)O)CC1`, for which the Activity entry in the assay on HT-29 and in the assay on P388 [1] was “Not toxic” in each case.
